High-throughput results deposited in PubChem by several laboratories.
Lmaj promast: Leishmania major promastigote growth inhibition | Leishmania major promastigotes, resazurin fluorescence viability | inhibition, % at 10 µM | 200,000 compounds, 9% hits | AID 1063; in the data active means inhibition above about 50%;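 further: promastigotes grown with compound for 44 hours at 28 °C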
HSF1 inhib: HSF1 inhibition. AID 2098. 300,000 compounds, 0.77% hits. activity change, negative = inhibition, % at 7.5 µM (by protocol). NIH3T3-HGL HSE-luciferase, MG132-induced, luminescence 8 h; stronger effect = lower value;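 active means more than half of replicate wells show activity change below -50%, luminescence cut by over half; inconclusive means some wells, but at most half, below -50%; inactive means no replicate well below -50%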;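 further: luciferase reports HSF-1 transcriptional activity via heat shock element; 0% = median of DMSO wells and -100% = zero luminescence signal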
Hsp70 activator: Hsp70 transcriptional activation, primary screen; HeLa Hsp70 promoter luciferase reporter, luminescence; scaled: vehicle 0, proteasome-inhibitor control 100%; activation, % at 10 µM; 200,000 compounds, 0.04% hits;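 active means activation above the mean across all tested compounds plus 3 SD, cutoff set per campaign, cut at about 5.5% in these data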;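 further: 100% = MG132 at 30 µM as the positive control and 0% = DMSO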
T cruzi inh: T. cruzi replication inhibition | T. cruzi beta-gal in NIH3T3, luminescence, 90 h | inhibition, % (concentration not given with the values) | 300,000 compounds, 1.4% hits | AID 1885;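 active means mean inhibition across valid replicates above about 55%, limit read from the data; inconclusive means mean below that limit but half or more replicates reach it; inactive means mean below it, under half of replicates reach it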;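 further: signal also drops with host cell toxicity which is not excluded here; 0% = plate median of DMSO wells and 100% = zero luminescence signal; higher percent means less beta-gal luminescence so fewer parasites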
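Read-out: Parasite load inhibition, % | Test system: Mouse NIH/3T3 fibroblasts infected with β-gal-expressing T. cruzi Tulahuen C4 | Amount: 5,000 cells/well | Medium: DMEM, 2% fetal bovine serum | Signal: GalScreen β-gal luminescence, detergent lysis, 60 min | Timing: 3 h attach, ≥90 h co-culture | Also added: Tulahuen C4 trypomastigotes, 5000/well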
HSF1 activator: increases HSF-1 driven luciferase reporter signal. 300,000 compounds, 1.7% hits. activation, % at 9 µM. NIH3T3-HGL HSF-1 luciferase reporter, MG132, 8 h; 100% = twice DMSO control signal;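 active means mean replicate activation of at least 50% with a set share of replicates each reaching 50%; inconclusive means only one of those two conditions met; inactive means mean below 50% and too few replicates reaching it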;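 further: 0% = median of the neutral control wells and 100% = twice that signal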
* = called active by the depositor; ? = inconclusive; · = not tested or not shown. The sample as a whole holds a higher share of hits than the screen did.

SMILES	Lmaj promast	HSF1 inhib	Hsp70 activator	T cruzi inh	HSF1 activator
Cc1nn(-c2ccccc2)c2sc(C(=O)N(CC(=O)NC(C)(C)C)Cc3ccco3)cc12	60*	7	0	28	20
CCCCn1c(N)c(N(CCC(C)C)C(=O)c2ccc([N+](=O)[O-])s2)c(=O)[nH]c1=O	·	22	·	64*	40
N=c1c2c(ncn1Cc1ccco1)Oc1ccc3ccccc3c1C2c1ccccc1 (stereo not given)	96*	-13	0	45	-18
CCOc1ccc2nc(COC(=O)c3cccc([N+](=O)[O-])c3)c(C(C)=O)[n+]([O-])c2c1	·	27	·	-15	69*
Cc1cc(=O)[nH]c(SCC(=O)Nc2ncc(S(=O)(=O)c3ccc([N+](=O)[O-])cc3)s2)n1	-3	-8	0	4	1
Cc1ccc(-c2nc3c(=O)n(-c4ccccc4)c4c(c(=O)n(C)c(=O)n4C)c3o2)cc1	·	18	·	-25	28
Cc1ccc2c(c1)N(C(C)C(=O)NCc1cccs1)C(=O)CO2 (stereo not given)	-6	2	0	0	-7
O=C(CNC(=S)N(Cc1ccccc1)Cc1cccnc1)N1CCOCC1	-5	5	0	19	9
CCN1CCN(c2ncnc3c2cnn3-c2ccccc2)CC1	-3	9	0	8	5
COc1cccc(CNc2cnc3ccccc3c2)c1O	2	84	0	-1	73*
CCOc1ccc(NCC(=O)c2ccc(C)cc2)cc1	8	-54*	0	57*	-60
COc1cccc(N=CC2=C(O)CC(C)(C)CC2=O)c1	-2	43	0	-23	87*
Cc1ccc(S(=O)(=O)N(C)c2cc(S(=O)(=O)N3CCC(C)CC3)c(C)cc2C)cc1	77*	0	0	14	22
CCn1c(SCC(=O)N/N=C(\C)c2ccncc2)nnc1-c1ccc(C)cc1	·	-2	·	10	-6
CCCCN(C)Cc1c(O)ccc2c(-c3ccccc3)cc(=O)oc12	65*	-3	0	-2	14
CCOc1ccc(CCNC(=O)Cn2ccc3ccccc3c2=O)cc1OCC	-4	-4	0	-1	-8
CN1CCN(C(c2cccc(C(F)(F)F)c2)c2nnnn2C(C)(C)C)CC1 (stereo not given)	-5	1	0	-26	7
Cc1ccc(/C=N/Nc2nc3ccccc3[nH]2)s1	57*	440	0	30	452*
Clc1ccc(SCCOCCN2CCc3ccccc3C2)cc1	88*	4	0	66*	3
C/C(=N\NC(=O)c1ccc(CN2CCOCC2)cc1)c1cccc([N+](=O)[O-])c1	8	-13	0	4	-25
CCOC(=O)C1CCCN(C(=O)c2cc(CN3C(=O)c4ccccc4C3=O)ccc2OC)C1 (stereo not given)	·	5	·	-27	-9
CCCCOc1ccc(Br)cc1CSC(=N)N	99*	-2	0	17	-7
CC(=O)Nc1ccc(C2=NN(C)C(=NCc3ccccc3)SC2)cc1	67*	-2	0	-10	-1
COc1cc(C(=O)O/N=C2/C=C(C)C(=O)C=C2C)cc(OC)c1OC	93*	0	0	-36	6
Cc1nc2nc(C)c(CCC(=O)NC(C)c3ccc4c(c3)OCCO4)c(C)n2n1 (stereo not given)	-3	3	0	7	-13
SMILES	Lmaj promast	HSF1 inhib	Hsp70 activator	T cruzi inh	HSF1 activator
Cc1cccc(-c2nc(Nc3ccc(N4CCOCC4)cc3)c3ccccc3n2)c1	74*	4	0	56*	18
COc1ccc(C2CC(c3cccc(Cl)c3)n3nc(N)nc3N2)cc1 (stereo not given)	62*	-20	0	4	-24
CCN(CC)S(=O)(=O)c1ccc(OC)c(NC(=S)Nc2cc(C)ccc2C)c1	42	0	0	3	20
CC(C)c1ccc(-c2cc(C(=O)N3N=C(C(F)F)CC3(O)C(F)F)c3ccccc3n2)cc1 (stereo not given)	93*	23	0	69*	48
O=C1Nc2ccccc2/C1=C/C(=O)c1cccs1	100*	-65*	0	-7	-71
CCOC(=O)N1CCC(N2C(=O)c3ccccc3C2Nc2cc(OC)c(OC)c(OC)c2)CC1 (stereo not given)	1	2	0	-5	2
Cc1ccc2nc(NC(=O)CCCc3nc4ccccc4s3)sc2c1	91*	17	0	3	27
CCc1ccc2c(COC(=O)c3n[nH]c4ccccc34)cc(=O)oc2c1	6	50	0	10	?
CCOC(=O)C1CCN(S(=O)(=O)c2c(Cl)ccc3nonc23)CC1	·	156	·	64*	197*
O=S(=O)(Nc1ccc2c(c1)oc1ccccc12)N1CCCC1	5	-8	1	-21	8
COc1ccccc1N1CCN(Cc2ccc(O)c3ncccc23)CC1	101*	-5	0	46	16
O=C(c1cc(-c2ccncc2)nc2ccccc12)N1CCN(S(=O)(=O)/C=C/c2ccccc2)CC1	97*	2	0	42	-5
COc1ccccc1NC(=O)c1ccc(S(=O)(=O)NCc2ccco2)cc1	·	-2	·	-11	-14
O=C(C[n+]1cc(-c2ccc(Cl)cc2)n2c1CCCCC2)c1ccccc1	·	9	·	21	22
COc1ccc(NC(=O)c2cccc(S(=O)(=O)N3CCc4ccccc43)c2)cn1	94*	-14	0	26	-4
O=C1/C(=C/c2ccco2)SC(=S)N1C1CCS(=O)(=O)C1 (stereo not given)	93*	-11	0	21	-10
COc1ccccc1NC(=O)NNC(=O)CCN1CCOCC1	·	-4	·	-2	-6
CC(C)(C)NC(=O)CCN(/N=C/c1ccccc1F)C1=NS(=O)(=O)c2ccccc21	·	8	·	2	-4
O=C(NCc1ccc(Cl)cc1)c1cccc(NC(=O)c2ccccc2)c1	55*	17	0	-1	27
Cc1ccc(C(CC(N)=O)c2ccco2)cc1 (stereo not given)	-2	-4	0	-5	16
COc1cc(C(=O)NC(=S)N(CCc2ccccc2)CCc2ccccc2)cc(OC)c1OC	99*	-5	0	51	20
Cc1ccc(Nc2cc(C)c3ccc(O)cc3n2)cc1C	·	-6	·	27	-6
CC(C)[C@@H](N)C(=O)NCC1CCC(C(=O)N[C@@H](Cc2ccccc2)C(=O)O)CC1 (stereo not given in full)	·	-4	·	-20	8
Cc1ccc(-c2ccc(=O)n(CCC(=O)NCCN3CCCCC3C)n2)cc1 (stereo not given)	-8	-75*	0	6	-80
COc1ccc(-c2n[nH]c(C)c2-c2cnn(-c3ccccc3)c2)c(O)c1	-12	-3	0	-1	2
COc1ccc(OC)c(N2Cc3cc(C)c(C)cc3C2)c1	86*	18	0	?	46
